This is an account of results in ChEMBL document CHEMBL3232983, “Discovery of 2-iminobenzimidazoles as potent hepatitis C virus inhibitors with a novel mechanism of action” (Eur J Med Chem, 2014).

Series [1] has as its system Hepatitis C virus. Briefly: Antiviral activity against cell culture derived Hepatitis C virus expressing NS5A-GFP fusion protein infected in human HuH7 cells assessed as infection rate preincubated for 2 hrs followed by viral inoculation measured after 72 hrs by HTS assay. The conditions noted are these: Huh-7. The series is classed as functional, organism-based, Hepacivirus hominis. The procedure, abridged: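 Naïve Huh-7 cells were exposed to serially diluted compound and inoculated with cell-culture-adapted HCVcc 2 h later. Infection rate was read at 72 h post-infection. EC50 came from 10-point dose-response curves run in duplicate with quadruplicate measurements, fitted by non-linear regression.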

Series [2] is described as follows: Cytotoxicity against human HuH7 cells after 72 hrs by Hoechst 33342 staining-based confocal microscopic analysis. The series is classed as cell-based, Huh-7. In a few lines:
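Naïve Huh-7 cells in the HCVcc format were compound-treated for 2 h, then infected. Cytotoxicity was determined at 72 h post-infection. CC50 came from 10-point dose-response curves in duplicate with quadruplicate measurements, fitted by non-linear regression.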

A short description of series [3]: Half life in rat liver microsomes at 2 uM. The class given is ADME. In a few lines: (§1)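 Compound at 2 µM final (0.02% DMSO) was incubated with 0.5 mg/mL liver microsomes in potassium phosphate buffer. Human microsomes were a mixed-gender pool of 200 donors; rat microsomes were from males. Half-life is reported in minutes.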
(In general: Liver microsomes are a subcellular fraction often used to study metabolism.)

The nature of series [4]: Half life in human liver microsomes at 2 uM. The series is classed as ADME. In a few lines:
as §1

The nature of series [5]: Selectivity index, ratio of CC50 for human HuH7 cells to EC50 for cell culture derived Hepatitis C virus. The series is classed as toxicity, cell-based, Huh-7. The conditions noted are these: read-out: Ratio CC50/EC50. In a few lines:
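SI is CC50/EC50. Both values come from the same HCVcc assay in naïve Huh-7 cells: compound added 2 h before HCVcc inoculation, infection and cytotoxicity read at 72 h. Each was derived from 10-point dose-response curves in duplicate with quadruplicate measurements.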

Series [6] concerns Hepatitis C virus. The experiment in a line: Antiviral activity against Hepatitis C virus infected in human HuH7.5 cells assessed as reduction of secreted infectious viral particles incubated for 48 hrs followed by compound washout measured after 24 hrs. The series is classed as functional, organism-based. The conditions noted are these: Hepacivirus hominis; Huh-7. The procedure, abridged:
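Supernatant-transfer (late-stage) assay. Transfected Huh-7.5 producer cells were treated with serially diluted compound at 37 °C for 48 h, then washed. Supernatant was collected 24 h after the wash, clarified by centrifugation and put onto naïve Huh-7 target cells. HCV RNA replication in the target cells was read at 72 h post inoculation and normalized to the 1% DMSO control (0% inhibition).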

The subject of series [7] is Hepatitis C virus. The experiment in a line: Antiviral activity against Hepatitis C virus infected in human HuH7.5 cells assessed as inhibition of viral RNA replication after 72 hrs. The class given is functional, organism-based. Particulars: Hepacivirus hominis; Huh-7. The procedure, abridged: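 Transiently transfected Huh-7.5 producer cells carrying full-length HCV RNA genomes were plated and left overnight at 37 °C. They were then treated with increasing compound concentrations at 37 °C for 48 h and washed. Viral RNA replication and cytotoxicity in the producer cells were read at 72 h post compound treatment. Data were normalized to the 1% DMSO control, set as 0% inhibition.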

In series [8] the test system is Hepatitis C virus. Briefly: Antiviral activity against Hepatitis C virus pseudotyped lentiviral particle expressing E1/E2 glycoproteins assessed as inhibition of viral attachment and internalization in human HuH7 cells at 3.3 uM preincubated for 1 hr followed by viral inoculation measured after 72 hrs GFP reporter gene assay. The series is classed as functional, organism-based. The conditions noted are these: Hepacivirus hominis, Huh-7. In a few lines:
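Huh-7 target cells were pretreated with 3.3 µM compound for 1 h. Supernatants were replaced at 12 h. GFP expression was scored by confocal microscopy at 72 h post inoculation and normalized to 1% DMSO. Triplicates with quadruple measurements (n = 12).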
In general terms: In a reporter assay the amount or activity of a reporter protein is the signal.

Series [9] relates to Vesicular stomatitis virus. Briefly: Antiviral activity against Vesicular stomatitis virus pseudotyped particle expressing glycoproteins assessed as inhibition of viral attachment and internalization in human HuH7 cells at 3.3 uM preincubated for 1 hr followed by viral inoculation measured after 72 hrs GFP reporter gene assay. The class given is functional, organism-based. The conditions noted are these: Huh-7. In a few lines: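 Supernatant replaced at 12 h. At 72 h post inoculation, GFP expression was read by confocal microscopy at 20x. Data normalized to 1% DMSO control (0% inhibition). Triplicates with quadruple measurements (n = 12).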

The source made the active and inactive calls. The rule behind the calls is not given here.

Regarding `CCc1cn2c3ccccc3n(CCOc3ccc(Cl)cc3)c2n1`, in the series on Hepatitis C virus [1], the half-maximal effective concentration (EC50) (usually the concentration needed to bring the measured effect to its halfway point) amounted to 6000 nM. Moreover, half-maximal cytotoxicity in series [2] (CC50 at 72 h) was put at 20000 nM.
Turning to `Br.Cc1ccc2c(c1)n(C)c(=N)n2CCOc1ccc(Cl)cc1`, the half-life (as a rule, the time in which the quantity being followed falls by half) at 2 µM is 0.145 h in [3] and > 1 h in series [4]. The concentration giving a half-maximal response (EC50) with Hepatitis C virus [1] is 1 nM. Also, in series [2], the CC50 – broadly, the concentration giving 50% cytotoxicity – at 72 h worked out at 2900 nM. Further, the selectivity ratio in series [5] turned out to be 2900.
The matching figures for `Br.Cc1cccc2c1n(C)c(=N)n2CCOc1ccc(Cl)cc1`: 0.41 h, > 1 h, 130 nM, 15000 nM and 115.
As for `Br.Cn1c(=N)n(CCOc2ccc(Cl)cc2)c2ccccc21`, the values for the half-life at 2 µM in series [3] and in series [4] were 0.225 h and > 1 h, respectively. For the same compound, the Activity entry with Hepatitis C virus [6] was “Dose-dependent effect”. The EC50 in the series on Hepatitis C virus [1] was found to be 16 nM. Moreover, the inhibition result in the series on Hepatitis C virus [7] and in the series with Hepatitis C virus [8] was “Active” throughout. In series [2], this compound had a cytotoxic concentration (CC50) at 72 h of 7600 nM. Also, the selectivity ratio in series [5] was found to be 475. Moreover, the inhibition result in [9] was “inactive”.
In the case of `Cn1c(=N)n(CCOc2ccc(C(C)(C)C)cc2)c2ccccc21`, in the series with Hepatitis C virus [1], the EC50 worked out at 45 nM. In series [2], this compound yielded a CC50 at 72 h of 2800 nM. Moreover, the selectivity ratio in series [5] was found to be 62.
The like results for `CCc1ccc(Cn2c(=N)n(C)c3ccccc32)cc1` were, in that order, 460 nM, 5800 nM and 12.6.
For the compound `CCC(=O)Cn1c(=N)n(CCOc2ccc(Cl)cc2)c2ccccc21`, in the series on Hepatitis C virus [1], the EC50 is 2300 nM. The same compound had a half-maximal cytotoxic concentration (CC50) at 72 h in series [2] of 8500 nM.
For `CCc1ccc(OCCn2c(=N)n(C)c3ccccc32)cc1`, the EC50 in the series with Hepatitis C virus [1] came out at 50 nM. The compound further yielded a 50% cytotoxic concentration (CC50) at 72 h in [2] of 8900 nM. The selectivity ratio in series [5] was 178.
Regarding `Clc1ccc(OCCN2C3=NCCN3c3ccccc32)cc1`, the EC50 in the series with Hepatitis C virus [1] came out at 50 nM. This compound also yielded a 50% cytotoxic concentration (CC50) at 72 h in series [2] of 20000 nM.
`Nc1nc2ccccc2n1CCOc1ccc(Cl)cc1`: in the series with Hepatitis C virus [1], the concentration for a half-maximal effect (EC50) came to 4000 nM. The compound also gave a CC50 at 72 h in [2] of 8900 nM.
With `Br.Cn1c(=N)n(CCOc2ccc(Cl)cc2)c2ccc(Cl)cc21`, the half-life at 2 µM in [3] and in series [4] was > 1 h each time. The EC50 in the series on Hepatitis C virus [1] came to 11 nM. The CC50 at 72 h in series [2] was 4100 nM. Also, in [5], the selectivity ratio came out at 373.
Consider `Br.Cn1c(=N)n(CCOc2ccc(Cl)cc2)c2cccc(Cl)c21`, for which the half-life at 2 µM in series [3] and in series [4] was > 1 h in each case. In addition, in the series on Hepatitis C virus [1], the concentration giving a half-maximal response (EC50) was determined as 3.3 nM. The CC50 at 72 h in series [2] was 1500 nM. Also, in series [5], the selectivity ratio amounted to 455.
As for `Cn1c(=NC#N)n(CCOc2ccc(Cl)cc2)c2ccc(Cl)c(Cl)c21`, in the series with Hepatitis C virus [1], the EC50 was > 20000 nM. The 50% cytotoxic concentration (CC50) at 72 h in series [2] is > 20000 nM.
As for `Cn1c(=N)n(CCOc2ccc(-c3ccccc3)cc2)c2ccccc21`, the EC50 with Hepatitis C virus [1] came to 200 nM. The cytotoxic concentration (CC50) at 72 h in [2] amounted to 3400 nM. In addition, the selectivity ratio in [5] worked out at 17.
The matching figures for `Cn1c(=N)n(CC(=O)c2ccc(Cl)cc2)c2ccccc21`: 73 nM, 20000 nM and 274.
For `Br.Cc1ccc2c(c1)n(CCOc1ccc(Cl)cc1)c(=N)n2C`, the half-life at 2 µM in [3] was 0.3 h; in series [4], > 1 h. The EC50 in the series on Hepatitis C virus [1] turned out to be 90 nM. This compound came in with a half-maximal cytotoxic concentration (CC50) at 72 h in [2] of 10600 nM. For the same compound, the selectivity ratio in series [5] amounted to 118.
The matching figures for `Br.Cn1c(=N)n(CCOc2ccc(Cl)cc2)c2c(Cl)cccc21`: 0.623 h, > 1 h, 9.7 nM, 4300 nM and 443.
As for `Cn1c(=N)n(CC(=O)c2ccc3ccccc3c2)c2ccccc21`, in the series with Hepatitis C virus [1], the concentration for a half-maximal effect (EC50) is 340 nM. For the same compound, the cytotoxic concentration (CC50) at 72 h in series [2] came out at 4500 nM. In addition, the selectivity ratio in series [5] was 13.
In the case of `Br.Cn1c(=N)n(CCOc2ccc(Cl)cc2)c2cc(Cl)ccc21`, the half-life at 2 µM in [3] and in series [4] was > 1 h in each case. In addition, in the series with Hepatitis C virus [1], the EC50 amounted to 40 nM. The compound also gave a CC50 at 72 h in series [2] of 9840 nM. In addition, the selectivity ratio in [5] amounted to 246.
On to `CCc1ccc(C(=O)Cn2c(=N)n(C)c3ccccc32)cc1`, for which the EC50 with Hepatitis C virus [1] turned out to be 380 nM. For the same compound, the CC50 at 72 h in [2] was 9500 nM. The selectivity ratio in [5] is 25.
In the case of `Cn1c(=N)n(Cc2ccc(C(C)(C)C)cc2)c2ccccc21`, in the series on Hepatitis C virus [1], the EC50 turned out to be 170 nM. Besides, it took 5900 nM to reach half-maximal cytotoxicity in [2] (CC50 at 72 h). Further, in series [5], the selectivity ratio is 34.7.
The like results for `Cn1c(=N)n(Cc2ccc(-c3ccccc3)cc2)c2ccccc21` were, in that order, 220 nM, 2600 nM and 11.8.
The matching figures for `Cn1c(=N)n(CC(=O)c2ccc(C(C)(C)C)cc2)c2ccccc21`: 79 nM, 8900 nM and 113.
